The values below come from ChEMBL document CHEMBL3997808 (J Med Chem, 2017).

In brackets after ≈: the same amount, converted by molar mass.

In data set [1] the target is T1, Receptor-interacting serine/threonine-protein kinase 1 (Homo sapiens, UniProt Q13546).
T1 sequence (Q13546 whole entry): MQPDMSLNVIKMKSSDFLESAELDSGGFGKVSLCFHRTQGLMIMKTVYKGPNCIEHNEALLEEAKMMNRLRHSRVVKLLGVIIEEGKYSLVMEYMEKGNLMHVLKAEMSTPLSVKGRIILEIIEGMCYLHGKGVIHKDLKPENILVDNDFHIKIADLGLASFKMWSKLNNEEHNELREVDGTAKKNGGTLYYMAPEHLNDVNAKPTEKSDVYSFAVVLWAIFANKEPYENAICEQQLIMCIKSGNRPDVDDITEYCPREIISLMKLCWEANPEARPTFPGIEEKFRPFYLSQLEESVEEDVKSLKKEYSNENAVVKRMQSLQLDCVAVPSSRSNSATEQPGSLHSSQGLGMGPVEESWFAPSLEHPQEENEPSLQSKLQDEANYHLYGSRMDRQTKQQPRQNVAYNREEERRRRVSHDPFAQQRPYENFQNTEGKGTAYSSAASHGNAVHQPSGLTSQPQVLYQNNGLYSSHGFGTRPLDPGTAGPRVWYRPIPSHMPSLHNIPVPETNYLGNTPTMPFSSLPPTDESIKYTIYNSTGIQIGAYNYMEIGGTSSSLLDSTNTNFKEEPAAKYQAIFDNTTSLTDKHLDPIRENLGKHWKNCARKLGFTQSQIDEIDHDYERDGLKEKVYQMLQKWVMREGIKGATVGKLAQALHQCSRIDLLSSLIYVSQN
Nature of the data set: Inhibition of human RIP1 (1 to 375 residues) expressed in baculovirus infected insect cells preincubated for 1 hr followed by ATP addition measured after 5 hrs by ADP-Glo luminescence assay. In general terms: In ADP-Glo the light output rises with the ADP produced.

The nature of data set [2]: Lipophilicity, log D of the compound at pH 7.4 by RP-HPLC method. In kind it is physicochemical. The settings on record: buffer. The essentials: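 Chromatographic hydrophobicity index (CHI) log D at pH 7.4, calculated from the retention time in a fast-gradient reverse-phase HPLC run.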
Data set [3] can be described thus: (§1) AUC (0 to infinity) in rat at 2 mg/kg, po. In kind it is ADME, organism-based. Details: dose 2 mg/kg, route oral, time infinity. Particulars: in vivo.
Data set [4] in a line: Solubility of the compound in FaSSIF. In kind it is physicochemical.
Data set [5] has as its target T1, Receptor-interacting serine/threonine-protein kinase 1. As to the kind of experiment: Displacement of (14-(2-{[3-({2-{[4-(cyanomethyl)phenyl]amino}-6-[(5-cyclopropyl-1H-pyrazol-3-yl)-amino]-4-pyrimidinyl}amino)propyl]amino}-2-oxoethyl)-16,16,18,18-tetramethyl-6,7,7a,8a,9,10,16,18-octahydrobenzo[2'',3'']indolizino-[8'',7'':5',6']pyrano[3',2':3,4]pyrido[1,2-a]indol-5-ium-2-sulfonate from human RIP1 (1 to 375 residues) expressed in baculovirus infected insect cells measured for 50 min.

In data set [6] the test system is Rattus norvegicus. The description is as §1. On the set-up: dose 2 mg/kg, route oral, time infinity. The settings on record: in vivo, BLD = below limit of detection. In kind it is ADME, organism-based.
A short description of data set [7]: Drug level in rat hepatocytes treated with GSK2982772 at 10 uM measured up to 4 hrs. In kind it is ADME, cell-based, Hepatocyte. The essentials:
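Compound at 10 μM was incubated with hepatocyte suspensions at 1 million cells/mL. Incubation ran at 37°C under 5% CO2:95% O2 for up to 4 h.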

The nature of data set [8]: Clearance in rat at 2 mg/kg, po. In kind it is ADME, organism-based. Particulars: in vivo.
For data set [9], the system named is Rattus norvegicus. Nature of the data set: Volume of distribution in rat at 2 mg/kg, po. In kind it is ADME, organism-based. The settings on record: in vivo.

Turning to `CN1C(=O)[C@@H](NC(=O)c2ncc(Cc3ccccc3)o2)COc2ccccc21`, inhibition in data set [1] was half-maximal at 0.05 nM (IC50). In [2], the chromatographic logD came out at 5.6. This molecule gave an AUC(0-inf) in data set [3] of 55 ng·h/mL.
In data set [1], `CN1C(=O)[C@@H](NC(=O)c2cc(Cc3ccccc3)on2)COc2ccc(-c3n[nH]c(=O)o3)cc21` yielded an IC50 of 0.5 nM. The molecule further showed a chromatographic logD in data set [2] of 4.4. The molecule also came in with a solubility in data set [4] of 8 µg/mL (≈ 17.3 µM). The molecule also yielded an AUC(0-inf) in data set [3] of 2100 ng·h/mL.
The molecule `CN1C(=O)[C@@H](NC(=O)c2c[nH]c(Cc3ccccc3)n2)COc2ccccc21` returned an IC50 in [5] of 1260 nM. In data set [2], the chromatographic logD is 3.8.
In turn, `CN1C(=O)[C@@H](NC(=O)c2cc(Cc3ccccc3)on2)CSc2ccccc21` registered a chromatographic logD in [2] of 6.2. In addition, the AUC entry in data set [6] is on record as “Bld”.
`CN1C(=O)[C@@H](NC(=O)c2coc(Cc3ccccc3)n2)COc2ccccc21` displayed an IC50 in [5] of 794 nM. In addition, in data set [2], the chromatographic logD was determined as 5.4.
`COC(=O)Nc1ccc2c(c1)N(C)C(=O)[C@@H](NC(=O)c1cc(Cc3ccccc3)on1)CO2` registered an IC50 in data set [1] of 0.32 nM. The molecule also had an AUC(0-inf) in [3] of 1100 ng·h/mL.
In data set [2], `CN1C(=O)[C@@H](NC(=O)c2cc(Cc3ccccc3)on2)CCc2ccccc21` had a chromatographic logD of 6. The AUC(0-inf) in data set [3] amounted to 7 ng·h/mL.
As for `CN1C(=O)[C@@H](NC(=O)c2ncc(Cc3ccccc3)s2)COc2ccccc21`, the chromatographic logD in data set [2] amounted to 6.5.
Turning to `CN1C(=O)[C@@H](NC(=O)c2nnn(Cc3ccccc3)n2)COc2ccccc21`, the IC50 in data set [1] came out at 0.079 nM. This molecule had a chromatographic logD in data set [2] of 5. In [3], this molecule registered an area under the curve AUC(0-inf) of 240 ng·h/mL.
For `CN1C(=O)[C@@H](NC(=O)c2cccc(Cc3ccccc3)c2)COc2ccccc21`, in data set [5], the IC50 is 251 nM. This molecule also displayed a chromatographic logD in data set [2] of 6.3.
Regarding `CN1C(=O)[C@@H](NC(=O)c2ncn(Cc3ccccc3)n2)COc2ccccc21`, the half-maximal inhibitory concentration (IC50) in data set [1] was 0.63 nM. In data set [2], this molecule showed a chromatographic logD of 4.2. The molecule also yielded an AUC(0-inf) in [3] of 280 ng·h/mL.
With `CCCCCc1cc(C(=O)N[C@H]2COc3ccccc3N(C)C2=O)no1`, the 50% inhibitory concentration (IC50) in data set [5] came out at 100 nM.
As to `CN1C(=O)[C@@H](NC(=O)c2cc(Cc3ccccc3)ccn2)COc2ccccc21`, in data set [1], the IC50 was 2 nM. The chromatographic logD in data set [2] came out at 6.4.
Molecule `O=C(N[C@H]1CO[C@@H]2CCCC[C@H]2NC1=O)c1cc(Cc2ccccc2)on1` had an IC50 in data set [5] of more than 10000 nM.
`O=C(N[C@H]1CCOc2ccccc2NC1=O)c1cc(Cc2ccccc2)on1` showed an IC50 in data set [5] of 200 nM. In data set [3], the AUC(0-inf) was 380 ng·h/mL.
Turning to `CN1C[C@H](NC(=O)c2cc(Cc3ccccc3)on2)C(=O)N(C)c2ccccc21`, inhibition in data set [1] was half-maximal at 5 nM (IC50). For the same molecule, the chromatographic logD in data set [2] was found to be 6. In data set [3], this molecule returned an AUC(0-inf) of 82 ng·h/mL.
Molecule `CN1C(=O)[C@@H](NC(=O)c2cc(Cc3ccccc3)on2)COc2ccc(NS(C)(=O)=O)cc21` showed an IC50 in data set [1] of 0.63 nM.
Take `CN1C(=O)[C@@H](N)COc2ccccc21`: in data set [7], the Drug metabolism entry is listed as “Metabolite_Detected”.
The same measure, in the same setting: the result for `CN1C(=O)[C@@H](NC(=O)c2n[nH]c(C(O)c3ccccc3)n2)COc2ccccc21` (some centres not stated) reads “Metabolite_Detected”.
As for `CN1C(=O)[C@@H](NC(=O)c2cn(Cc3ccccc3)cn2)COc2ccccc21`, the half-maximal inhibitory concentration (IC50) in [1] was found to be 0.4 nM. This molecule showed a chromatographic logD in data set [2] of 4.2. In data set [3], the AUC(0-inf) amounted to 660 ng·h/mL.
In the case of `C[C@]1(NC(=O)c2cc(Cc3ccccc3)on2)COc2ccccc2NC1=O`, in data set [5], the IC50 was more than 10000 nM.
`O=C(N[C@H]1COc2ccccc2NC1=O)c1cc(Cc2ccccc2)on1` registered an area under the curve AUC(0-inf) in data set [3] of 2200 ng·h/mL.
In [5], `O=C(N[C@@H]1CNc2ccccc2OC1)c1cc(Cc2ccccc2)on1` yielded an IC50 of more than 10000 nM.
In data set [1], `CN1C(=O)[C@@H](NC(=O)c2nnc(Cc3ccccc3)o2)COc2ccccc21` gave an IC50 of 0.79 nM. The same molecule came in with a chromatographic logD in data set [2] of 4.9. In data set [3], this molecule showed an AUC(0-inf) of 130 ng·h/mL.
For `CN1C(=O)[C@@H](NC(=O)c2noc(Cc3ccccc3)n2)COc2ccccc21`, in that order: 0.5 nM, 5.4 and 33 ng·h/mL.
For the molecule `CN1C(=O)[C@@H](NC(=O)c2cc(CC3CCCCC3)on2)COc2ccccc21`, in data set [5], the IC50 is 251 nM.
As for `CN1C(=O)[C@@H](NC(=O)c2cc(Cc3ccccc3)n(C)n2)COc2ccccc21`, in data set [1], the IC50 is 0.4 nM. This molecule displayed a chromatographic logD in data set [2] of 5.4. Also, the AUC(0-inf) in data set [3] is 170 ng·h/mL.
Molecule `CN1C(=O)[C@@H](NC(=O)c2cc(CN3CCCCC3)on2)COc2ccccc21` returned an IC50 in data set [5] of more than 10000 nM.
For the molecule `CN1C(=O)[C@@H](NC(=O)c2cn(Cc3ccccc3)nn2)COc2ccccc21`, 1 nM corresponded to half-maximal inhibition in [1] (IC50). In [2], this molecule had a chromatographic logD of 4.6. Moreover, in [3], the AUC(0-inf) was found to be 1300 ng·h/mL.
With `O=C(N[C@H]1COc2ccccc2N(C2CC2)C1=O)c1cc(Cc2ccccc2)on1`, the IC50 in data set [5] is more than 10000 nM.
Take `O=C(N[C@H]1COCCNC1=O)c1cc(Cc2ccccc2)on1`: the IC50 in [5] is more than 10000 nM.
`CN1C(=O)[C@@H](NC(=O)c2cc(Cc3ccccc3)on2)COc2ccccc21` returned a chromatographic logD in data set [2] of 5.9. In [4], the concentration in solution (solubility) came to 30 µg/mL (≈ 79.5 µM). In data set [3], this molecule came in with an AUC(0-inf) of 380 ng·h/mL. This molecule also gave an apparent clearance CL/F in [8] of 69 mL/min/kg. The Vd in data set [9] is 8.5 L/kg.
In data set [5], `CN(C(=O)c1cc(Cc2ccccc2)on1)[C@H]1COc2ccccc2NC1=O` yielded an IC50 of more than 10000 nM.
`O=C(N[C@H]1COc2ccccc2NC1=O)c1n[nH]c(Cc2ccccc2)n1`: in [7], the Drug metabolism entry is listed as “Metabolite_Detected”.
With `Cc1cc(C(=O)N[C@H]2COc3ccccc3N(C)C2=O)no1`, the IC50 in [5] came out at 12600 nM.
In turn, `CC(=O)Nc1ccc2c(c1)N(C)C(=O)[C@@H](NC(=O)c1cc(Cc3ccccc3)on1)CO2` yielded an IC50 in [1] of 0.32 nM. The total exposure AUC(0-inf) in data set [3] was 450 ng·h/mL.
Turning to `O=C(O)c1n[nH]c(Cc2ccccc2)n1`, the Drug metabolism result in data set [7] is recorded as “Metabolite_Detected”.
In the case of `CCN1C(=O)[C@@H](NC(=O)c2cc(Cc3ccccc3)on2)COc2ccccc21`, the IC50 in data set [5] amounted to 3160 nM.
On the same count and under the same terms, the result for `CC(C)Cc1cc(C(=O)N[C@H]2COc3ccccc3N(C)C2=O)no1` reads 1600 nM.
In the case of `CN1C(=O)[C@@H](NC(=O)c2cc(Cc3ccccc3)on2)CNc2ccccc21`, in data set [2], the chromatographic logD amounted to 5. Also, the concentration in solution in data set [4] (solubility) came to 97 µg/mL (≈ 258 µM). In data set [3], this molecule came in with an AUC(0-inf) of 800 ng·h/mL.
In the case of `CN1C(=O)[C@@H](NC(=O)c2cc(Cc3ccccc3)on2)COc2ccc(-c3cc[nH]n3)cc21`, the IC50 in [1] was 1 nM. Moreover, the area under the curve AUC(0-inf) in [3] worked out at 600 ng·h/mL.
In the case of `CN1C(=O)[C@@H](NC(=O)c2cnn(Cc3ccccc3)c2)COc2ccccc21`, the IC50 in [5] was 63 nM. This molecule also gave a chromatographic logD in data set [2] of 4. This molecule had an AUC(0-inf) in [3] of 2900 ng·h/mL.
`O=C(NC1Cc2ccccc2NC1=O)c1cc(Cc2ccccc2)on1` (configuration not stated) registered an IC50 in data set [5] of more than 10000 nM.

What is called IC50 is the concentration needed to halve the response being measured. In general, chromatographic logD refers to a lipophilicity value derived from retention on a column. A higher chromatographic logD goes with higher lipophilicity. By AUC(0-inf) is commonly meant total exposure, with the tail of the curve extrapolated. Read a high AUC(0-inf) as high exposure. Broadly, the solubility is the dissolved amount per volume that the medium holds. Low values mean a poorly soluble substance, high ones a readily soluble substance. One may read the CL/F as clearance divided by bioavailability, as obtained after extravascular dosing.
